Assay results taken from ChEMBL document CHEMBL1156619, “TX-2152: a conformationally rigid and electron-rich diyne analogue of FTY720 with in vivo antiangiogenic activity” (Bioorg Med Chem, 2008).

Assays:
[1] = Hydrophobicity, Log P of the compound; assay type: physicochemical; conditions: octanol/water
Outline: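 Observed logP (logPow) measured by HPLC on a C18 column. Mobile phase methanol/water 3:1 (v/v) at 1.0 mL/min, UV detection at 254 nm. Test and reference compounds dissolved in mobile phase for injection.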

[2] = species: Gallus gallus; assay: Antiangiogenic activity in chick embryo chorioallantoic membrane assessed as number of eggs showing 3 mm avascular zone at 10 ug; assay type: functional, tissue-based
Outline: (§1)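 Fertilized chicken eggs held at 37.6 °C, humidified, for 4 days; 3 mL albumin withdrawn and air sac displaced to drop the CAM, window capped, incubation at 39.0 °C. Next day a silicon ring placed on the 2–3 mm CAM and test solution applied dropwise at room temperature. Compounds in DMSO, vehicle control 0.05% DMSO in 1% methyl cellulose/0.9% NaCl. After 1 day incubator raised to 39.5 °C and eggs incubated 1 more day. Vessels then visualized by injecting fat emulsion (1 mL) into the CAM and scored for inhibition.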

[3] = species: Gallus gallus; assay: Antiangiogenic activity in chick embryo chorioallantoic membrane assessed as number of eggs showing 3 mm avascular zone at 1 ug; assay type: functional, tissue-based; outline: as §1
[4] = species: Gallus gallus; assay: Antiangiogenic activity in chick embryo chorioallantoic membrane assessed as number of eggs showing 3 mm avascular zone at 5 ug; assay type: functional, tissue-based; outline: as §1
[5] = species: Gallus gallus; assay: Antiangiogenic activity in chick embryo chorioallantoic membrane assessed as number of eggs showing 3 mm avascular zone at 2.5 ug; assay type: functional, tissue-based; outline: as §1
[6] = species: Gallus gallus; assay: Antiangiogenic activity in chick embryo chorioallantoic membrane assessed as number of eggs showing 3 mm avascular zone at 100 ug; assay type: functional, tissue-based; outline: as §1

Compound	logP [1]	inhibition [2] [%]	inhibition [3] [%]	inhibition [4] [%]	inhibition [5] [%]	inhibition [6] [%]
CC(=O)NC(CCc1ccc(C#CC#CC#C[Si](C)(C)C)cc1)(COC(C)=O)COC(C)=O	5.9	–	–	–	–	–
CC(=O)NC(CCc1ccc(C#C[Si](C)(C)C)cc1)(COC(C)=O)COC(C)=O	4.07	–	–	–	–	–
C#CC#Cc1ccc(CCC(N)(CO)CO)cc1	–	90	35	79	71	–
C#CC#CC#Cc1ccc(CCC(N)(CO)CO)cc1	–	60	40	67	67	–
CCCCCCCCc1ccc(CCC(N)(CO)CO)cc1	–	77	40	–	–	100
C#Cc1ccc(CCC(N)(CO)CO)cc1	–	42	17	17	–	–
CO[C@@H]1[C@H](OC(=O)NC(=O)CCl)CC[C@]2(CO2)[C@H]1[C@@]1(C)O[C@@H]1CC=C(C)C	–	82	50	78	–	–
CC(=O)NC(CCc1ccc(C#CC#C[Si](C)(C)C)cc1)(COC(C)=O)COC(C)=O	4.97	–	–	–	–	–
